Measured values published in ChEMBL document CHEMBL4014308, “Amphiphilic Tobramycin-Lysine Conjugates Sensitize Multidrug Resistant Gram-Negative Bacteria to Rifampicin and Minocycline” (J Med Chem, 2017).

System: Pseudomonas aeruginosa
Test: Potentiation of rifampicin-induced antibacterial activity against multidrug/extremely drug-resistant/colistin-susceptible Pseudomonas aeruginosa isolate P262-101856 at 4 ug/ml after 18 hrs by checkerboard assay
Assay type: functional
Procedure, shortened: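 Checkerboard broth microdilution in MHB: antibiotic serially diluted along one axis, adjuvant along the other (10 × 7 matrix). Inoculum from 0.5 McFarland saline suspension diluted 1:50 in MHB; 18 h at 37 °C. MIC taken as lowest concentration with no growth. FIC per agent = combination MIC/MIC alone; FIC index = sum (≤0.5 synergy).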

## Cl.Cl.Cl.Cl.Cl.Cl.Cl.NCCCC[C@H](N)C(=O)N(CCCCCCCCCCCCO[C@@H]1[C@@H](O[C@H]2O[C@H](CO)[C@@H](O)[C@H](N)[C@H]2O)[C@H](N)C[C@H](N)[C@H]1O[C@H]1O[C@H](CN)[C@@H](O)C[C@H]1N)Cc1c2ccccc2c(Cl)c2ccccc12
  fractional inhibitory concentration index (FICI): 0.141
